In ChEMBL document CHEMBL5724801, “EUbOPEN Chemogenomics Library - Multiplex” (2024):
Where “and” joins values, the source holds several entries; their conditions need not be identical. Identical values can stand only once.

Test system: HEK-293T
Assay: Multiplex assay against HEK293T
Type: toxicity, cell-based
Details: human
Outline: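 Compound was added to live cells that had been stained at seeding with Hoechst33342, BioTracker Green Microtubule Cytoskeleton Dye, MitoTracker Red and Annexin V Alexa Fluor 680, and imaging followed on a CQ1 microscope at 37°C and 5% CO2. CellPathfinder machine-learning gating divided cells into Hoechst high-intensity objects or normal cells, normal cells into healthy, pyknosed or fragmented nuclei, and pyknosed cells into mitotic or apoptotic. Tubulin, mitochondrial-mass and membrane-permeability phenotypes are per cents of healthy-nucleus cells.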

[1] = 12 h, 1 µM, compound concentration 1 uM
[2] = 12 h, 10 µM, compound concentration 10 uM
[3] = 24 h, 1 µM, compound concentration 1 uM
[4] = 24 h, 10 µM, compound concentration 10 uM
[5] = 48 h, 1 µM, compound concentration 1 uM
[6] = 48 h, 10 µM, compound concentration 10 uM

C=CCN1C[C@H](C(=O)N(CCCN(C)C)C(=O)NCC)C[C@@H]2c3cccc4[nH]cc(c34)C[C@H]21 [CABERGOLINE]
Population Apoptotic (%) [1]: 36% and 37% | Population Fragmented Nuclei (%) [1]: 4% and 5% | Population Healthy Nuclei (%) [1]: 76% and 79% | Population Hoechst High Intensity Objects (%) [1]: 8% | Population Membrane Permeable-Phenotype (%) [1]: 0% | Population Mitochondria Different-Phenotype (%) [1]: 51% and 68% | Population Mitotic Cells (%) [1]: 63% and 62% | Population Normal (%) [1]: 91% | Population Pyknosed Nuclei (%) [1]: 18% and 14% | Population Tubulin-Different-Phenotype (%) [1]: 41% and 24% | Total Cell Count [1]: 370 and 322 | Population Apoptotic (%) [2]: 53% and 60% | Population Fragmented Nuclei (%) [2]: 8% and 6% | Population Healthy Nuclei (%) [2]: 76% and 78% | Population Hoechst High Intensity Objects (%) [2]: 12% and 8% | Population Membrane Permeable-Phenotype (%) [2]: 0% | Population Mitochondria Different-Phenotype (%) [2]: 65% and 81% | Population Mitotic Cells (%) [2]: 46% and 40% | Population Normal (%) [2]: 87% and 91% | Population Pyknosed Nuclei (%) [2]: 14% | Population Tubulin-Different-Phenotype (%) [2]: 54% and 55% | Total Cell Count [2]: 438 and 371 | Population Apoptotic (%) [3]: 43% and 40% | Population Fragmented Nuclei (%) [3]: 9% and 6% | Population Healthy Nuclei (%) [3]: 80% and 83% | Population Hoechst High Intensity Objects (%) [3]: 4% and 6% | Population Membrane Permeable-Phenotype (%) [3]: 1% and 0% | Population Mitochondria Different-Phenotype (%) [3]: 29% and 46% | Population Mitotic Cells (%) [3]: 56% and 59% | Population Normal (%) [3]: 95% and 93% | Population Pyknosed Nuclei (%) [3]: 10% and 9% | Population Tubulin-Different-Phenotype (%) [3]: 20% and 19% | Total Cell Count [3]: 512 and 406 | Population Apoptotic (%) [4]: 37% and 42% | Population Fragmented Nuclei (%) [4]: 10% | Population Healthy Nuclei (%) [4]: 77% and 79% | Population Hoechst High Intensity Objects (%) [4]: 8% and 12% | Population Membrane Permeable-Phenotype (%) [4]: 0% | Population Mitochondria Different-Phenotype (%) [4]: 51% and 64% | Population Mitotic Cells (%) [4]: 62% and 57% | Population Normal (%) [4]: 91% and 87% | Population Pyknosed Nuclei (%) [4]: 11% and 9% | Population Tubulin-Different-Phenotype (%) [4]: 48% and 43% | Total Cell Count [4]: 556 and 425 | Population Apoptotic (%) [5]: 13% and 35% | Population Fragmented Nuclei (%) [5]: 12% and 11% | Population Healthy Nuclei (%) [5]: 80% and 81% | Population Hoechst High Intensity Objects (%) [5]: 4% and 3% | Population Membrane Permeable-Phenotype (%) [5]: 1% | Population Mitochondria Different-Phenotype (%) [5]: 21% and 23% | Population Mitotic Cells (%) [5]: 86% and 65% | Population Normal (%) [5]: 95% and 96% | Population Pyknosed Nuclei (%) [5]: 7% and 6% | Population Tubulin-Different-Phenotype (%) [5]: 16% and 10% | Total Cell Count [5]: 763 and 633 | Population Apoptotic (%) [6]: 26% and 43% | Population Fragmented Nuclei (%) [6]: 13% and 10% | Population Healthy Nuclei (%) [6]: 76% and 82% | Population Hoechst High Intensity Objects (%) [6]: 5% and 6% | Population Membrane Permeable-Phenotype (%) [6]: 0% | Population Mitochondria Different-Phenotype (%) [6]: 35% and 32% | Population Mitotic Cells (%) [6]: 73% and 56% | Population Normal (%) [6]: 94% and 93% | Population Pyknosed Nuclei (%) [6]: 9% and 6% | Population Tubulin-Different-Phenotype (%) [6]: 25% and 20% | Total Cell Count [6]: 786 and 676
